From ChEMBL document CHEMBL1145429, “Enaminone amides as novel orally active GABAA receptor modulators” (J Med Chem, 2007)
Active and inactive are the calls of the source. The calls are words filed in the database; no cut-off is given here.

Experiments:
[1] = (§1) Displacement of [35S]TBPS from GABAA receptor in Sprague-Dawley rat cortex membrane; assay type: cell membranes
[2] = species on record: Rattus norvegicus; assay: as §1; assay type: cell membranes
[3] = tested on: Mus musculus; assay: Induction of loss of righting reflex in non-Swiss Albino mouse at 50 mg/kg, ip after 40 mins; assay type: functional, organism-based; design: dose 50 mg/kg
Summary of the method: (§2)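 Male NSA mice were dosed at 50 mg/kg ip or po in PEG 400 and then placed on their backs. Animals staying on their backs for more than 1 min were scored as having lost the righting reflex.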

[4] = tested on: Mus musculus; assay: Induction of loss of righting reflex in non-Swiss Albino mouse at 50 mg/kg, po; assay type: functional, organism-based; design: dose 50 mg/kg; summary of the method: as §2
[5] = tested on: Mus musculus; assay: Anticonvulsant activity against pentylenetetrazole-induced seizures in non-Swiss Albino mouse at 50 mg/kg, ip; assay type: functional, organism-based; design: dose 50 mg/kg
[6] = species on record: Rattus norvegicus; assay: Enhancement of [3H]muscimol binding to BZ-site of GABAA receptor in Sprague-Dawley rat cortex membrane; assay type: cell membranes
[7] = Enhancement of [3H]flunitrazepam binding to BZ-site of GABAA receptor in Sprague-Dawley rat cortex membrane; assay type: cell membranes
Summary of the method: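 Conditions and membrane preparation match the TBPS assay, except that GABA was 1 µM. Sites were labelled with 0.2 nM [3H]flunitrazepam, and nonspecific binding was defined with 1 µM clonazepam.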

[8] = tested on: Mus musculus; assay: CNS toxicity by rotarod test in non-Swiss Albino mouse at 50 mg/kg, po; assay type: organism-based; design: dose 50 mg/kg, route oral; settings: in vivo
Summary of the method: (§3)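 Mice were dosed orally and scored on the rotarod for CNS depressant potential. TD50, the dose causing behavioral toxicity in half the animals, was calculated from each dose-response function by the Litchfield-Wilcoxon method.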

[9] = tested on: Mus musculus; assay: Suppression of locomotor activity in non-Swiss Albino mouse at 50 mg/kg, po; assay type: functional, organism-based; design: dose 50 mg/kg
Summary of the method: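 Male NSA mice, either nonhabituated or habituated (30 min in the chamber on 3 consecutive days), were given compound in PEG 400 or vehicle and immediately placed in an activity chamber. Horizontal beam breaks were recorded every 5 min, over 1 h for habituated mice. Activity was taken as total distance traveled (cm), with testing between 9 a.m. and 2 p.m.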

[10] = species on record: Rattus norvegicus; assay: Displacement of [3H]flunitrazepam from BZ-site of GABAA receptor in Sprague-Dawley rat cortex membrane; assay type: cell membranes
Summary of the method: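 P2 membrane pellet (sucrose homogenate spun 1000g then 9000g), resuspended in 50 mM Na/K phosphate pH 7.4 with 200 mM NaCl. Incubated with 0.2 nM [3H]flunitrazepam, 1 µM GABA and test drug in DMSO (≤1%) for 90 min at 25 °C. Nonspecific binding defined with 1 µM clonazepam. Filtration, scintillation counting; nonlinear regression fit.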

[11] = tested on: Mus musculus; assay: Anxiolytic activity in non-Swiss Albino mouse assessed as reduction of time spent in dark at 3 mg/kg, po; assay type: functional, organism-based; design: dose 3 mg/kg
Summary of the method: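 Male NSA mice (25-30 g) were dosed po 30 min before a 3 min session in a light-dark box: a black compartment lit with red light and an illuminated white compartment, joined by a floor-level hole. Time spent in each compartment was recorded. Vehicle was 3:1 PEG 400/5% dextrose in water.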

[12] = tested on: Mus musculus; assay: CNS toxicity by rotarod test in non-Swiss Albino mouse at 3 mg/kg, po; assay type: organism-based; design: dose 3 mg/kg, route oral; settings: in vivo; summary of the method: as §3
[13] = Therapeutic index, ratio of light-dark MED to TD50 by rotarod test in non-Swiss Albino mouse at 3 mg/kg, po; assay type: organism-based; design: dose 3 mg/kg, route oral; settings: in vivo, read-out: TI
Summary of the method: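 The index was calculated as […]. Both were measured in male NSA mice given oral doses. TD50 was derived by the Litchfield-Wilcoxon method, and light-dark time was recorded over a 3 min session 30 min after dosing.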

[14] = molecular target: GABA-A receptor; alpha-1/beta-2/gamma-2 (Homo sapiens) (UniProt P14867+P47870+P18507); assay: Activity at human GABAA alpha-1-beta-2-gamma-2L expressed in Xenopus oocytes assessed as potentiation of GABA currents in absence of GABA at 10 uM; assay type: cell-based; settings: Oocyte

With `CCCNC(=O)/C(=C\Nc1ccc(Cl)cc1)C(=O)c1ccccc1Cl` the IC50 [1] was 45 nM, the Imax [2] was 90% and the Activity [3] was “Active”. For the same molecule, the Activity [4] was “inactive” and the Activity [5] was “inactive”.
Molecule `CCOC(=O)/C(=C\Nc1ccc(F)cc1)C(=O)c1cccc(Cl)c1` has an IC50 [1] of 900 nM and an Imax [2] of 90%.
With `CCOC(=O)/C(=C\Nc1ccc(C)cc1)C(=O)c1ccccc1Cl` the IC50 [1] was 450 nM and the Imax [2] was 93%.
`CCOC(=O)/C(=C\Nc1ccc(C(C)C)cc1)C(=O)c1ccccc1Cl` showed an IC50 [1] of 360 nM and an Imax [2] of 94%.
For `CC(C)(C)NC(=O)/C(=C\Nc1ccc(Cl)cc1)C(=O)c1ccccc1Cl`, the IC50 [1] was 3000 nM, the Imax [2] was 100% and the Activity [5] was “inactive”.
Molecule `CCOC(=O)/C(=C\Nc1ccc(F)cc1)C(=O)c1ccc(Cl)cc1` has an IC50 [1] of 490 nM and an Imax [2] of 100%.
For `C#Cc1ccc(N/C=C(\C(=O)OCC)C(=O)c2ccccc2Cl)cc1`, the IC50 [1] was 8 nM, the Imax [2] was 100% and the Activity [6] was “Active”. For the same molecule, the EC50 [7] was 6 nM.
With `O=C(NC1CCC1)/C(=C\Nc1ccc(Cl)cc1)C(=O)c1ccccc1Cl` the IC50 [1] was 7 nM, the Imax [2] was 88% and the Activity [3] was “Active”. The Activity [5] was “inactive”.
For `CCOC(=O)/C(=C\Nc1cccc(Cl)c1)C(=O)c1ccccc1Cl`, the IC50 [1] was 600 nM and the Imax [2] was 100%.
For `NC(=O)/C(=C\Nc1ccc(Cl)cc1)C(=O)c1ccccc1Cl`, the Imax [2] was 40% and the Activity [5] was “inactive”.
For `CC(C)C(C)NC(=O)/C(=C\Nc1ccc(Cl)cc1)C(=O)c1ccccc1Cl` (stereo unspecified), the IC50 [1] was 400 nM, the Imax [2] was 94% and the Activity [5] was “inactive”.
In the case of `CCNC(=O)/C(=C\Nc1ccc(Cl)cc1)C(=O)c1ccccc1Cl`, the Activity [8] is reported as “Non-toxic”, the IC50 [1] is reported as 50 nM and the Imax [2] is reported as 82%. For the same molecule, the Activity [3] was “Active”, the Activity [4] was “inactive” and the Activity [5] was “inactive”.
Molecule `CCOC(=O)/C(=C\Nc1ccc(F)cc1)C(=O)c1ccccc1Cl` has an IC50 [1] of 300 nM and an Imax [2] of 93%.
With `CCOC(=O)/C(=C\Nc1ccccc1Cl)C(=O)c1ccccc1Cl` the IC50 [1] was 700 nM and the Imax [2] was 100%.
For `CCOC(=O)/C(=C\Nc1ccc(Cl)cc1)C(=O)c1ccccc1Cl`, the IC50 [1] was 90 nM, the Imax [2] was 95% and the Activity [3] was “Active”. The Activity [4] was “inactive” and the Activity [9] was “inactive”.
In the case of `C#Cc1ccc(N/C=C(\C(=O)NCCC)C(=O)c2ccccc2Cl)cc1`, the Activity [6] is reported as “Active” and the EC50 [7] is reported as 60 nM.
With `O=C(NC1CC1)/C(=C\Nc1ccc(Cl)cc1)C(=O)c1ccccc1Cl` the IC50 [1] was 30 nM, the Imax [2] was 92% and the Activity [3] was “Active”. For the same molecule, the Activity [5] was “inactive”.
In the case of `O=C(NC1CCCC1)/C(=C\Nc1ccc(Cl)cc1)C(=O)c1ccccc1Cl`, the IC50 [1] is reported as 30 nM, the Imax [2] is reported as 88% and the Activity [5] is reported as “inactive”.
With `O=C1CN=C(c2ccccc2Cl)c2cc([N+](=O)[O-])ccc2N1` the Activity [10] was “Dose-dependent effect”.
With `CC(C)NC(=O)/C(=C\Nc1ccc(Cl)cc1)C(=O)c1ccccc1Cl` the IC50 [1] was 40 nM, the Imax [2] was 80% and the Activity [3] was “Active”. For the same molecule, the Activity [11] was “Active”, the Activity [12] was “Non-toxic” and the selectivity ratio [13] was > 10. For the same molecule, the Activity [14] was “inactive” and the Activity [5] was “inactive”.
With `CCC(CC)NC(=O)/C(=C\Nc1ccc(Cl)cc1)C(=O)c1ccccc1Cl` the IC50 [1] was 80 nM, the Imax [2] was 86% and the Activity [5] was “inactive”.
`CCOC(=O)/C(=C\Nc1ccc(F)cc1)C(=O)c1cc(F)c(Cl)cc1Cl` gave an IC50 [1] of 130 nM and an Imax [2] of 87%.
In the case of `CNC(=O)/C(=C\Nc1ccc(Cl)cc1)C(=O)c1ccccc1Cl`, the IC50 [1] is reported as 160 nM, the Imax [2] is reported as 74% and the Activity [5] is reported as “inactive”.
With `CCC(C)NC(=O)/C(=C\Nc1ccc(Cl)cc1)C(=O)c1ccccc1Cl` (stereo unspecified) the IC50 [1] was 20 nM, the Imax [2] was 86% and the Activity [3] was “Active”. For the same molecule, the Activity [5] was “inactive”.
